Source: ChEMBL document CHEMBL4145462, “Nitrogen-containing ecdysteroid derivatives vs. multi-drug resistance in cancer: Preparation and antitumor activity of oximes, oxime ethers and a lactam” (Eur J Med Chem, 2018)
pIC50: −log10 of the molar value.

Columns and labels:
[1] = Synergistic cytotoxicity against mouse L5178 cells expressing human ABCB1 assessed as combination index at ED90 using 30:1 test compound to doxorubicin ratio after 48 hrs by MTT-based checkerboard microplate method; format: functional
In short: (§1)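 Checkerboard microplate combinations of compound with doxorubicin at constant molar ratios. 5 × 10^4 cells/well in McCoy's 5A, 48 h at 37°C, 5% CO2. MTT added to 0.5 mg/mL final for 4 h, SDS/HCl overnight, OD read at 540 and 630 nm. Combination indices derived per ratio for 50%, 75% and 90% growth inhibition by median-effect analysis.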

[2] = Synergistic cytotoxicity against mouse L5178 cells expressing human ABCB1 assessed as combination index at ED75 using 15:1 test compound to doxorubicin ratio after 48 hrs by MTT-based checkerboard microplate method; format: functional; in short: as §1
[3] = Synergistic cytotoxicity against mouse L5178 cells assessed as combination index at ED90 using 300:1 test compound to doxorubicin ratio after 48 hrs by MTT-based checkerboard microplate method; format: functional; in short: as §1
[4] = Synergistic cytotoxicity against mouse L5178 cells assessed as combination index at ED90 using 75:1 test compound to doxorubicin ratio after 48 hrs by MTT-based checkerboard microplate method; format: functional; in short: as §1
[5] = Synergistic cytotoxicity against mouse L5178 cells expressing human ABCB1 assessed as combination index at ED75 using 7.5:1 test compound to doxorubicin ratio after 48 hrs by MTT-based checkerboard microplate method; format: functional; in short: as §1
[6] = Synergistic cytotoxicity against mouse L5178 cells expressing human ABCB1 assessed as combination index at ED90 using 15:1 test compound to doxorubicin ratio after 48 hrs by MTT-based checkerboard microplate method; format: functional; in short: as §1
[7] = Synergistic cytotoxicity against mouse L5178 cells assessed as combination index at ED50 using 75:1 test compound to doxorubicin ratio after 48 hrs by MTT-based checkerboard microplate method; format: functional; in short: as §1
[8] = Cytotoxicity against mouse L5178 cells after 48 hrs by MTT assay; format: functional, cell-based; conditions: L5178, 48 h
In short: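 Parental mouse lymphoma L5178 and the MDR line made by pHa MDR1/A retrovirus transfection, selected with 60 µg/L colchicine. Grown in McCoy's 5A with horse serum at 37°C, 5% CO2. 5 x 10^4 cells/well, serial compound dilutions, 48 h. MTT added to 0.5 mg/mL final for 4 h, then 10% SDS in 0.01 M HCl overnight, OD read at 540 and 630 nm. IC50 taken as median cytotoxic activity (Dm) from control lanes of checkerboard plates, n=2.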

[9] = Synergistic cytotoxicity against mouse L5178 cells assessed as combination index at ED75 using 600:1 test compound to doxorubicin ratio after 48 hrs by MTT-based checkerboard microplate method; format: functional; in short: as §1
[10] = Synergistic cytotoxicity against mouse L5178 cells expressing human ABCB1 assessed as combination index at ED50 using 30:1 test compound to doxorubicin ratio after 48 hrs by MTT-based checkerboard microplate method; format: functional; in short: as §1
[11] = Synergistic cytotoxicity against mouse L5178 cells assessed as combination index at ED75 using 37.5:1 test compound to doxorubicin ratio after 48 hrs by MTT-based checkerboard microplate method; format: functional; in short: as §1
[12] = target: T1, ABCB1 (P-glycoprotein) (Homo sapiens, UniProt P08183); assay: Inhibition of human ABCB1 expressed in mouse L5178 cells assessed as increase in rhodamine-123 accumulation at 20 uM after 10 mins by flow cytometric analysis relative to control; format: cell-based; conditions: mouse L5178 cells expressing human ABCB1, probe rhodamine-123
T1 sequence (P08183 whole entry): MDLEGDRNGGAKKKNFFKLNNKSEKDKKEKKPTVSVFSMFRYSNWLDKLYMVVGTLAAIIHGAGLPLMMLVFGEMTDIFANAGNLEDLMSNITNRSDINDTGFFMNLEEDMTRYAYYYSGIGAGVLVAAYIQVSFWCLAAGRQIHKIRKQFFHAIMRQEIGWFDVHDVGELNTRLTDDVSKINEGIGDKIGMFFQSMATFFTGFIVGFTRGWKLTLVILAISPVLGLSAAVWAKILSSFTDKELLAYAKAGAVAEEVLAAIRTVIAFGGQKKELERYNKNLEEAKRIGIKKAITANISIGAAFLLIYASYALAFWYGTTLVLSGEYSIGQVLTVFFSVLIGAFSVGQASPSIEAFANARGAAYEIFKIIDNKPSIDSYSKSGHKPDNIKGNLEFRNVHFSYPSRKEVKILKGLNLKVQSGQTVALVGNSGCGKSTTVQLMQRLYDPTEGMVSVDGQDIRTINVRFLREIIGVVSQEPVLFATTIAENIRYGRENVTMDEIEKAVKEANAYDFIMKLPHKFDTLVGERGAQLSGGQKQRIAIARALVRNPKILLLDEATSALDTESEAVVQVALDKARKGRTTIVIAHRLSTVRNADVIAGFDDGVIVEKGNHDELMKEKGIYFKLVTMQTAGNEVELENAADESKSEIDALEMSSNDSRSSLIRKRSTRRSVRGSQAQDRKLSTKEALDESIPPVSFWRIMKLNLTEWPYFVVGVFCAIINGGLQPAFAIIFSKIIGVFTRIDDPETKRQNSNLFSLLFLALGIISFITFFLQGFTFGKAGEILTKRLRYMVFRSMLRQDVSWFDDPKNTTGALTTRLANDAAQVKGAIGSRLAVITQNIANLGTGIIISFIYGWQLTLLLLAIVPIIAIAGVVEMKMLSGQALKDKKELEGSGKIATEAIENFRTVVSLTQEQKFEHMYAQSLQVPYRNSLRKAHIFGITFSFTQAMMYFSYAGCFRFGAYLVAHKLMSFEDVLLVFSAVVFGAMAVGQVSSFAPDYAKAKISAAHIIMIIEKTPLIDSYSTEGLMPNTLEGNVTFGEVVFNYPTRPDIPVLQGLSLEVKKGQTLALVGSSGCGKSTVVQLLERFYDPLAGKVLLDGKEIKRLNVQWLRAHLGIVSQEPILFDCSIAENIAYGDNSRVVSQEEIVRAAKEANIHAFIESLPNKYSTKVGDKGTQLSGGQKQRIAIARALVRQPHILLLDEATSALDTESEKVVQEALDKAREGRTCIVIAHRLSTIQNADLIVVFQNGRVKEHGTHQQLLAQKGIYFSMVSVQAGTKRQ
In short: (§2)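 Cells at 2 × 10^6/mL were preincubated 10 min with compound. Rhodamine 123 then added to 5.2 µM final, 20 min at 37 °C. Cells washed twice in PBS, resuspended and read by flow cytometry. Percent inhibition was scaled between MDR-cell accumulation (0%) and parental L5178 accumulation (100%). Controls: 100 nM tariquidar (positive) and 2% DMSO (negative).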

[13] = Synergistic cytotoxicity against mouse L5178 cells expressing human ABCB1 assessed as combination index at ED50 using 60:1 test compound to doxorubicin ratio after 48 hrs by MTT-based checkerboard microplate method; format: functional; in short: as §1
[14] = Synergistic cytotoxicity against mouse L5178 cells assessed as combination index at ED90 using 37.5:1 test compound to doxorubicin ratio after 48 hrs by MTT-based checkerboard microplate method; format: functional; in short: as §1
[15] = Synergistic cytotoxicity against mouse L5178 cells assessed as combination index at ED50 using 37.5:1 test compound to doxorubicin ratio after 48 hrs by MTT-based checkerboard microplate method; format: functional; in short: as §1
[16] = Synergistic cytotoxicity against mouse L5178 cells expressing human ABCB1 assessed as combination index at ED50 using 3.75:1 test compound to doxorubicin ratio after 48 hrs by MTT-based checkerboard microplate method; format: functional; in short: as §1
[17] = Synergistic cytotoxicity against mouse L5178 cells assessed as combination index at ED50 using 600:1 test compound to doxorubicin ratio after 48 hrs by MTT-based checkerboard microplate method; format: functional; in short: as §1
[18] = Synergistic cytotoxicity against mouse L5178 cells expressing human ABCB1 assessed as combination index at ED90 using 60:1 test compound to doxorubicin ratio after 48 hrs by MTT-based checkerboard microplate method; format: functional; in short: as §1
[19] = Synergistic cytotoxicity against mouse L5178 cells expressing human ABCB1 assessed as combination index at ED50 using 7.5:1 test compound to doxorubicin ratio after 48 hrs by MTT-based checkerboard microplate method; format: functional; in short: as §1
[20] = Synergistic cytotoxicity against mouse L5178 cells expressing human ABCB1 assessed as combination index at ED75 using 3.75:1 test compound to doxorubicin ratio after 48 hrs by MTT-based checkerboard microplate method; format: functional; in short: as §1
[21] = Synergistic cytotoxicity against mouse L5178 cells expressing human ABCB1 assessed as combination index at ED90 using 3.75:1 test compound to doxorubicin ratio after 48 hrs by MTT-based checkerboard microplate method; format: functional; in short: as §1
[22] = Synergistic cytotoxicity against mouse L5178 cells assessed as combination index at ED75 using 150:1 test compound to doxorubicin ratio after 48 hrs by MTT-based checkerboard microplate method; format: functional; in short: as §1
[23] = Synergistic cytotoxicity against mouse L5178 cells expressing human ABCB1 assessed as combination index at ED90 using 7.5:1 test compound to doxorubicin ratio after 48 hrs by MTT-based checkerboard microplate method; format: functional; in short: as §1
[24] = Synergistic cytotoxicity against mouse L5178 cells assessed as combination index at ED50 using 150:1 test compound to doxorubicin ratio after 48 hrs by MTT-based checkerboard microplate method; format: functional; in short: as §1
[25] = target: T1, ABCB1 (P-glycoprotein); assay: Inhibition of human ABCB1 expressed in mouse L5178 cells assessed as increase in rhodamine-123 accumulation at 2 uM after 10 mins by flow cytometric analysis relative to control; format: cell-based; conditions: mouse L5178 cells expressing human ABCB1, probe rhodamine-123; in short: as §2
[26] = Synergistic cytotoxicity against mouse L5178 cells assessed as combination index at ED90 using 600:1 test compound to doxorubicin ratio after 48 hrs by MTT-based checkerboard microplate method; format: functional; in short: as §1
[27] = tested on: MDA-MB-231; assay: Antiproliferative activity against human MDA-MB-231 cells after 72 hrs by MTT assay; format: functional, cell-based; conditions: MDA-MB-231, 72 h
In short: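 Cells grown in MEM with 10% FCS, 1% non-essential amino acids and 1% penicillin-streptomycin. Seeded at 5000 cells/well, exposed to 0.1–30.0 µM compound for 72 h. MTT (5 mg/ml solution) was then added for 4 h, formazan dissolved in DMSO, and absorbance read at 545 nm. Cisplatin served as positive control. IC50 came from sigmoidal dose–response fits (log inhibitor vs normalized response, variable slope).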

## C=CCO/N=C1/C=C2C3=CC[C@H]([C@@]4(C)OC(C)(C)O[C@@H]4CCC(C)(C)O)[C@@]3(C)CC[C@@H]2[C@@]2(C)C[C@@H]3OC(C)(C)O[C@@H]3C[C@@H]12
[1]
  CI: 0.34
[2]
  CI: 0.22
[3]
  CI: 1.07
[4]
  CI: 0.44
[5]
  CI: 0.17
[6]
  CI: 0.22
[7]
  CI: 0.58
[8]
  pIC50: 4.26
[9]
  CI: 0.99
[10]
  CI: 0.32
[11]
  CI: 0.47
[12]
  inhibition at 10 min, 20 µM: 103%
[13]
  CI: 0.41
[14]
  CI: 0.47
[15]
  CI: 0.46
[16]
  CI: 0.25
[17]
  CI: 0.88
[18]
  CI: 0.39
[19]
  CI: 0.22
[20]
  CI: 0.15
[21]
  CI: 0.11
[22]
  CI: 0.63
[23]
  CI: 0.15
[24]
  CI: 0.24
[25]
  inhibition at 10 min, 2 µM: 61.1%
[26]
  CI: 1.12
[27]
  pIC50: 4.53
